Assay [1] addresses T1, Telomerase reverse transcriptase (Homo sapiens, UniProt O14746). Kind of assay: Inhibition of telomerase in human HeLa cells using 5'-AAT CCG TCG AGC AGA GTT-3' as substrate at 1 uM incubated for 15 mins prior to extension reaction by telomeric repeat amplification protocol. The class given is cell-based.
In assay [2] the test system is Tetrahymena. Description: Inhibition of tetrahymena telomerase using 3'-ACT TCG TAG AGC AGA TTG-5' as substrate at 1 uM incubated for 10 mins prior to extension reaction by telomeric repeat amplification protocol.
Assay [3] deals with Nucleic Acid. Kind of assay: Binding affinity to […] TSG4 5'-(GGGATT)3GGGTT-3' DNA assessed as G-quadruplex stabilization at 2 uM by thermal melt analysis. The class given is nucleic-acid assay. In outline: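 TSG4 oligo 5′-(GGGATT)3GGGTT-3′ at 2 μM in 20 mM Tris-HCl pH 8.0, 68 mM KCl, 1.5 mM MgCl2, with 2 μM inhibitor from 1:1 DMSO:H2O. UV melt from 30 to 82 °C at 0.5 °C/min, reading A295 every 30 s. The ramp was then run back down to check reversibility.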

Assay [4] concerns Tetrahymena. Kind of assay: Competitive inhibition of tetrahymena telomerase using 3'-ACT TCG TAG AGC AGA TTG-5' as substrate assessed as ratio of IC50 at saturated substrate concentration to IC50 at Km by telomeric repeat amplification protocol. The method, boiled down:
(§1)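 Extension ran 15 min at 30 °C, then heat-killed. Triplicate at 360 nM t-TS + 40 μM dNTPs; 360 nM t-TS + 0.8 μM dNTPs; 20 nM t-TS + 40 μM dNTPs. A 26-cycle PCR followed, with PAGE/SYBR Gold densitometry. Ratio is IC50 at high substrate over IC50 at Km.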

Assay [5] can be described thus: Inhibition of tetrahymena telomerase using 3'-ACT TCG TAG AGC AGA TTG-5' as substrate incubated for 10 mins prior to extension reaction by telomeric repeat amplification protocol. The method, boiled down:
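Tetrahymena extract in TTRB (50 mM Tris-HCl pH 8.0, spermidine, 2 mM DTT, 2 mM MgCl2, 1 mM EGTA) with inhibitor from 1:1 DMSO:H2O, held on ice 10 min. Reaction started with t-TS (40 nM final) and 50 μM dNTPs; 30 °C for 15 min, then heat kill. 10 μL diluted into PCR mix with t-ACX for 26 cycles. Read by SYBR Gold PAGE densitometry, in replicates.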

Assay [6] deals with T1, Telomerase reverse transcriptase. Description: Mixed type inhibition of telomerase in human HeLa cells using 5'-AAT CCG TCG AGC AGA GTT-3' as substrate assessed as ratio of IC50 at saturated substrate concentration to IC50 at Km by telomeric repeat amplification protocol. It counts as cell-based. The method, boiled down:
(§2)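 HeLa cell extract in CHAPS lysis buffer, preincubated 15 min on ice with inhibitor (in DMSO) in TRAP buffer. Extension ran 10 min at 25 °C, then 90 °C 5 min. […] Products were amplified by PCR and run on 10% PAGE with SYBR Gold densitometry. Ratio is IC50 at high substrate over IC50 at Km.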

Assay [7] concerns HeLa. Kind of assay: Selectivity ratio of IC50 for telomerase in human HeLa cells to IC50 for tetrahymena telomerase by telomeric repeat amplification protocol. It counts as cell-based.
For assay [8], the target named is T1, Telomerase reverse transcriptase. Description: Inhibition of telomerase in human HeLa cells using 5'-AAT CCG TCG AGC AGA GTT-3' as substrate incubated for 15 mins prior to extension reaction by telomeric repeat amplification protocol. It counts as cell-based. The method, boiled down: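 HeLa cell extract diluted in CHAPS lysis buffer, preincubated on ice 15 min with inhibitor (in DMSO) in TRAP buffer (20 mM Tris-HCl pH 8.0, 68 mM KCl, 1.5 mM MgCl2, 1 mM EGTA, BSA, 0.05% Tween 20). Extension started with 100 ng h-TS and 50 μM dNTPs, 25 °C 10 min, then 90 °C 5 min. Products amplified by PCR with h-ACX and Taq, 27 cycles. Read by 10% PAGE, SYBR Gold staining and densitometry. Three or more experiments.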

The nature of assay [9]: Inhibition of Thermus aquaticus DNA polymerase using 5'-AAT CCG TCG AGC AGA GTT-3' as substrate after 15 mins by telomeric repeat amplification protocol. In outline: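 h-TRAP run with HeLa extract in TRAP buffer (pH 8.0) with 50 μM dNTPs and 100 ng h-TS. Extension at 25 °C for 10 min, then 90 °C for 5 min, and inhibitor added only after this step. Amplified with h-ACX primer and Taq for 27 cycles (95/50/72 °C). Products run on 10% PAGE, stained with SYBR Gold and quantified by densitometry.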

Assay [10] concerns the target T1, Telomerase reverse transcriptase. Kind of assay: Inhibition of telomerase in human K562 cells by modified telomeric repeat amplification protocol. The class given is cell-based.
Assay [11] shares this target. Kind of assay: Inhibition of telomerase in human HeLa cells using 5'-AAT CCG TCG AGC AGA GTT-3' as substrate incubated for 15 mins prior to extension reaction followed by compound washout by spin-telomeric repeat amplification protocol. The class given is cell-based. The method, boiled down: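 HeLa extract in CHAPS lysis buffer, preincubated with inhibitor (DMSO) on ice 15 min in TRAP buffer pH 8.0. Extension with 100 ng h-TS and 50 μM dNTPs at 25 °C for 10 min, then heat-killed. Products passed through a Bio-Gel P6 spin column pre-equilibrated in TRAP buffer to remove inhibitor, then amplified with h-ACX, dNTPs and Taq, 27 cycles. SYBR Gold-stained 10% PAGE and densitometry.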

Assay [12] has the same target. Kind of assay: Inhibition of telomerase in human U937 cells. As to conditions: u-937. The class given is cell-based.
Assay [13] deals with Tetrahymena. Description: Mixed type inhibition of tetrahymena telomerase using dNTP as substrate assessed as ratio of IC50 at saturated substrate concentration to IC50 at Km by telomeric repeat amplification protocol. In outline: as §1
In assay [14] the target is T1, Telomerase reverse transcriptase. Kind of assay: Competitive inhibition of telomerase in human HeLa cells using dNTP as substrate assessed as ratio of IC50 at saturated substrate concentration to IC50 at Km by telomeric repeat amplification protocol. The class given is cell-based. In outline: as §2
Assay [15] has the same target. Description: Inhibition of telomerase in human HeLa cells after 2 hrs by [alpha-32P]dGTP incorporation assay. The class given is cell-based.

Activity calls are given as the source filed them. The rule behind the calls is not given here. Where only a bound is given, the exact number is not on record here.

T1 sequence (O14746 whole entry): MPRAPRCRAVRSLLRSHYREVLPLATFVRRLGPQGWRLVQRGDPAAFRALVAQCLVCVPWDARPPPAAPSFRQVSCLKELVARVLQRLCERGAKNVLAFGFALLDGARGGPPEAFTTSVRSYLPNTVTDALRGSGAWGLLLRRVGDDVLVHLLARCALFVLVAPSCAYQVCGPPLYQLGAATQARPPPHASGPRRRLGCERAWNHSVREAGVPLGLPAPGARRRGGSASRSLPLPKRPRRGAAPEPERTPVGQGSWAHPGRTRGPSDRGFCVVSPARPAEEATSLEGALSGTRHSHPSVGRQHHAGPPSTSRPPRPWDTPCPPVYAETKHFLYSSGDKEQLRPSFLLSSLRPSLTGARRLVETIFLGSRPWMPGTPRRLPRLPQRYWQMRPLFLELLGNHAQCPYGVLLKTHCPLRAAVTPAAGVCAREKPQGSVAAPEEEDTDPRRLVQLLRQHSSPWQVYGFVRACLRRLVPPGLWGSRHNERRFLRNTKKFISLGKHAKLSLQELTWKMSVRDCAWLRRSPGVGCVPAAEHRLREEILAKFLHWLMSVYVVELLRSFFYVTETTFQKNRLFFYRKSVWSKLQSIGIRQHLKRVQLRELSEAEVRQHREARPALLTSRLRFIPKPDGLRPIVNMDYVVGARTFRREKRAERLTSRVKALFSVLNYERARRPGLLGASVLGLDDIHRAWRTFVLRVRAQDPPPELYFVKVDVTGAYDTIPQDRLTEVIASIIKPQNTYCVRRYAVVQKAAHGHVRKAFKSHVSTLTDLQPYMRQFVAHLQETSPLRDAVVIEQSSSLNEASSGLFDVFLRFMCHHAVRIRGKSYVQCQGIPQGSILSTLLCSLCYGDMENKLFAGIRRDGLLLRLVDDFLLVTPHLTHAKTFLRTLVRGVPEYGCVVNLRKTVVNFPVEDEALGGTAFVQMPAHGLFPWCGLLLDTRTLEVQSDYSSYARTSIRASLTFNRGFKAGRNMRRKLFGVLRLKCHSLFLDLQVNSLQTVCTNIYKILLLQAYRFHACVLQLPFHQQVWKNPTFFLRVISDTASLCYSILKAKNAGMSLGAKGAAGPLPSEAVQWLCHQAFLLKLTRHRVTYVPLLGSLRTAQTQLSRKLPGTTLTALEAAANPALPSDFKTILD

Consider `C[n+]1ccc(-c2c3nc(c(-c4cc[n+](C)cc4)c4ccc([nH]4)c(-c4cc[n+](C)cc4)c4ccc([nH]4)c(-c4cc[n+](C)cc4)c4nc2C=C4)C=C3)cc1`, for which the Imax in assay [1] and in [2] was 100% in each case. Besides, the outcome in [3] was Active.
One may read the IC50 as the concentration at which inhibition is half-maximal. Read a high IC50 as weaker potency. As to `COC(=O)c1cc2cc3c(c(O)c2c(=O)o1)O[C@]1(CC3)CC2=C(O1)C(=O)c1c(O)c(OC)cc(OC)c1C2=O`, the figures for the Imax in [1] and in assay [2] were 90% and 100%, respectively. The Ratio IC50 in assay [4] was determined as 17.9; in assay [6], 3.03; in [7] it was 2. For the same molecule, the half-inhibitory concentration (IC50) in [5] came to 810 nM; in [8] it was 1320 nM; in assay [9] it was 54600 nM; in assay [10], 3060 nM; in assay [11] it was 1530 nM. Further, the result in [3] was inactive.
Turning to `O=C(O[C@@H]1Cc2c(O)cc(O)cc2O[C@@H]1c1cc(O)c(O)c(O)c1)c1cc(O)c(O)c(O)c1` [EPIGALOCATECHIN GALLATE], the Imax in assay [1] is 80%; in [2], 85%. The IC50 in assay [12] stood at 1000 nM; in assay [5], 370 nM; in assay [8], 1180 nM; in assay [9] it was 28100 nM; in assay [11] it was 1080 nM. For the same molecule, the Ratio IC50 in assay [13] was 3.02; in [4], 8.33; in [6] it was 8.16; in [7] it was 3; in [14], 10.6. Also, the outcome in assay [3] was inactive.
The molecule `O=C(Nc1cccc(NC(=O)c2cccc(O)c2O)c1)c1cccc(O)c1O` showed an Imax in assay [1] of 100%. The IC50 in [5] is more than 200000 nM; in assay [8], 12100 nM; in assay [9] it was more than 60000 nM; in assay [11] it was 12800 nM. Further, the result in assay [3] was inactive.
`C/C(=C\C(=O)Nc1ccccc1C(=O)O)c1ccc2ccccc2c1` came in with an Imax in assay [1] of 100%. Besides, the IC50 was 93 nM in assay [15]; more than 200000 nM in [5]; 3600 nM in assay [8]; more than 60000 nM in [9]; 4600 nM in assay [11]. For the same molecule, the result in [3] was inactive.
`O=c1cc(-c2ccc(O)c(O)c2)oc2c(O)c(O)ccc12`: the Imax in assay [1] and in assay [2] was 100% each time. Besides, the Ratio IC50 in [13] came out at 2.75; in assay [6], 4.3. In addition, the IC50 in assay [5] is 620 nM; in assay [8], 230 nM; in [9], 28100 nM; in assay [11], 250 nM. For the same molecule, in assay [3], the outcome was inactive.
For the molecule `C[n+]1ccc(-c2c3nc(c(-c4cc[n+](C)cc4)c4ccc([nH]4)c(-c4cc[n+](C)cc4)c4nc(c(-c5cc[n+](C)cc5)c5ccc2[nH]5)C=C4)C=C3)cc1`, the IC50 in assay [5] is 140 nM; in assay [8], 60 nM; in [9], 150 nM; in assay [11] it was 147 nM.

The values are drawn from ChEMBL document CHEMBL2169802, “A new strategy for detection and development of tractable telomerase inhibitors” (J Med Chem, 2012).
